Key:
CCRF-CEM [1] = test: Growth inhibition of human CCRF-CEM cells at 10 uM after 2 days by MTT assay; format: functional; details: 48 h
HCT-116 [2] = test: Growth inhibition of human HCT116 cells after 2 days by MTT assay; format: functional; details: HCT-116, 48 h
Summary of the method: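 HCT116 colorectal carcinoma cells from KCLB/ATCC were grown in RPMI 1640/DMEM with 10% heat-inactivated FBS at 37 °C and 5% CO₂. Cells were seeded at 5 × 10⁴ cells/ml and exposed in duplicate to a range of concentrations for two days. MTT dye was added for up to 4 h at 37 °C, formazan was solubilized overnight at room temperature, and A570 gave GI₅₀.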

HCT-116 [3] = test: Growth inhibition of human HCT116 cells at 10 uM after 2 days by MTT assay; format: functional; details: HCT-116, 48 h
CCRF-CEM [4] = test: Growth inhibition of human CCRF-CEM cells after 2 days by MTT assay; format: functional; details: 48 h
HaCaT = test: Cytotoxicity against human HaCaT cells

## COc1cc(OC)cc(-c2cn(-c3ccc(O)c(C(=O)Nc4cccc(C(F)(F)F)c4)c3)nn2)c1
CCRF-CEM [1]
  inhibition at 10 µM: 73%
HCT-116 [2]
  GI50: 4.37 µM
HCT-116 [3]
  inhibition at 10 µM: 62%
CCRF-CEM [4]
  GI50: 6.41 µM

## COC(=O)c1cc(-n2cc(-c3ccc(OC)cc3)nn2)ccc1O
CCRF-CEM [1]
  inhibition at 10 µM: 16%
HCT-116 [3]
  inhibition at 10 µM: 6%

## COC(=O)c1cc(-n2cc(-c3ccccc3OC)nn2)ccc1O
CCRF-CEM [1]
  inhibition at 10 µM: 6%
HCT-116 [3]
  inhibition at 10 µM: 8%

## COC(=O)c1cc(-n2cc(-c3cccc(O)c3)nn2)ccc1O
CCRF-CEM [1]
  inhibition at 10 µM: 5%
HCT-116 [3]
  inhibition at 10 µM: 6%

## COc1ccc(OC)c(-c2cn(-c3ccc(O)c(C(=O)NCCc4ccc(F)cc4)c3)nn2)c1
CCRF-CEM [1]
  inhibition at 10 µM: 35%
HCT-116 [2]
  GI50: 13.6 µM
HCT-116 [3]
  inhibition at 10 µM: 44%
CCRF-CEM [4]
  GI50: 22.9 µM

## O=C(NCCc1ccc(F)cc1)c1cc(-n2cc(-c3cccc(O)c3)nn2)ccc1O
CCRF-CEM [1]
  inhibition at 10 µM: 35%
HCT-116 [2]
  GI50: > 100 µM
CCRF-CEM [4]
  GI50: 22.8 µM

## COc1ccc(-c2cn(-c3ccc(O)c(C(=O)NCCc4ccc(F)cc4)c3)nn2)cc1
CCRF-CEM [1]
  inhibition at 10 µM: 21%
HCT-116 [2]
  GI50: 12.5 µM
HCT-116 [3]
  inhibition at 10 µM: 62%
CCRF-CEM [4]
  GI50: > 100 µM

## COc1ccccc1-c1cn(-c2ccc(O)c(C(=O)NCCc3ccc(F)cc3)c2)nn1
CCRF-CEM [1]
  inhibition at 10 µM: 11%
HCT-116 [3]
  inhibition at 10 µM: 23%

## O=C(OCCCc1ccccc1)c1cc(-n2cc(-c3cccc(O)c3)nn2)ccc1O
CCRF-CEM [1]
  inhibition at 10 µM: 9%
HCT-116 [3]
  inhibition at 10 µM: 11%

## COC(=O)c1cc(-n2cc(-c3cc(OC)cc(OC)c3)nn2)ccc1O
CCRF-CEM [1]
  inhibition at 10 µM: 3%
HCT-116 [3]
  inhibition at 10 µM: 3%

## COc1ccc(OC)c(-c2cn(-c3ccc(O)c(C(=O)O)c3)nn2)c1
CCRF-CEM [1]
  inhibition at 10 µM: 9%

## COC(=O)c1cc(-n2cc(-c3cc(OC)ccc3OC)nn2)ccc1O
CCRF-CEM [1]
  inhibition at 10 µM: 3%
HCT-116 [3]
  inhibition at 10 µM: 6%

## COC(=O)c1cc(-n2cc(-c3cc(O)ccc3O)nn2)ccc1O
CCRF-CEM [1]
  inhibition at 10 µM: 52%
HCT-116 [2]
  GI50: > 100 µM
HCT-116 [3]
  inhibition at 10 µM: 15%
CCRF-CEM [4]
  GI50: 13.9 µM

## O=C(O)c1cc(-n2cc(-c3cccc(O)c3)nn2)ccc1O
CCRF-CEM [1]
  inhibition at 10 µM: 3%
HCT-116 [3]
  inhibition at 10 µM: 5%

## COc1ccc(-c2cn(-c3ccc(O)c(C(=O)O)c3)nn2)cc1
CCRF-CEM [1]
  inhibition at 10 µM: 9%
HCT-116 [3]
  inhibition at 10 µM: 8%

## COc1ccccc1-c1cn(-c2ccc(O)c(C(=O)O)c2)nn1
CCRF-CEM [1]
  inhibition at 10 µM: 9%
HCT-116 [3]
  inhibition at 10 µM: 4%

## O=C(NCCc1ccc(F)cc1)c1cc(-n2cc(-c3cc(O)ccc3O)nn2)ccc1O
CCRF-CEM [1]
  inhibition at 10 µM: 15%
HCT-116 [3]
  inhibition at 10 µM: 18%

## COc1ccc(-c2cn(-c3ccc(O)c(C(=O)Nc4cccc(C(F)(F)F)c4)c3)nn2)cc1
CCRF-CEM [1]
  inhibition at 10 µM: 12%
HCT-116 [3]
  inhibition at 10 µM: 9%

## COc1ccc(OC)c(-c2cn(-c3ccc(O)c(C(=O)OCCCc4ccccc4)c3)nn2)c1
CCRF-CEM [1]
  inhibition at 10 µM: 5%
HCT-116 [3]
  inhibition at 10 µM: 13%

## O=C(OCCCc1ccccc1)c1cc(-n2cc(-c3cc(O)ccc3O)nn2)ccc1O
CCRF-CEM [1]
  inhibition at 10 µM: 81%
HCT-116 [2]
  GI50: 20.4 µM
HCT-116 [3]
  inhibition at 10 µM: 39%
CCRF-CEM [4]
  GI50: 0.93 µM

## COc1cc(OC)cc(-c2cn(-c3ccc(O)c(C(=O)NCCc4ccc(F)cc4)c3)nn2)c1
CCRF-CEM [1]
  inhibition at 10 µM: 35%
HCT-116 [2]
  GI50: 16.1 µM
HCT-116 [3]
  inhibition at 10 µM: 43%
CCRF-CEM [4]
  GI50: > 100 µM

## COc1ccc(OC)c(-c2cn(-c3ccc(O)c(C(=O)Nc4cccc(C(F)(F)F)c4)c3)nn2)c1
CCRF-CEM [1]
  inhibition at 10 µM: 15%
HCT-116 [2]
  GI50: 12.9 µM
HCT-116 [3]
  inhibition at 10 µM: 46%
CCRF-CEM [4]
  GI50: > 100 µM

## O=C(Nc1cccc(C(F)(F)F)c1)c1cc(-n2cc(-c3cccc(O)c3)nn2)ccc1O
CCRF-CEM [1]
  inhibition at 10 µM: 13%
HCT-116 [3]
  inhibition at 10 µM: 25%

## COc1ccc(-c2cn(-c3ccc(O)c(C(=O)OCCCc4ccccc4)c3)nn2)cc1
CCRF-CEM [1]
  inhibition at 10 µM: 5%
HCT-116 [3]
  inhibition at 10 µM: 12%

## COc1ccccc1-c1cn(-c2ccc(O)c(C(=O)OCCCc3ccccc3)c2)nn1
CCRF-CEM [1]
  inhibition at 10 µM: 4%
HCT-116 [3]
  inhibition at 10 µM: 7%

## COc1cc(OC)cc(-c2cn(-c3ccc(O)c(C(=O)OCCCc4ccccc4)c3)nn2)c1
CCRF-CEM [1]
  inhibition at 10 µM: 8%
HCT-116 [3]
  inhibition at 10 µM: 19%

## COc1cc(OC)cc(-c2cn(-c3ccc(O)c(C(=O)O)c3)nn2)c1
CCRF-CEM [1]
  inhibition at 10 µM: 9%
HCT-116 [3]
  inhibition at 10 µM: 2%

## COc1ccccc1-c1cn(-c2ccc(O)c(C(=O)Nc3cccc(C(F)(F)F)c3)c2)nn1
CCRF-CEM [1]
  inhibition at 10 µM: 65%
HCT-116 [2]
  GI50: 7.92 µM
HCT-116 [3]
  inhibition at 10 µM: 61%
CCRF-CEM [4]
  GI50: 10.5 µM

## COc1cccc2c1C(=O)c1c(O)c3c(c(O)c1C2=O)C[C@@](O)(C(=O)CO)C[C@@H]3O[C@H]1C[C@H](N)[C@H](O)[C@H](C)O1 [DOXORUBICIN]
HCT-116 [2]
  GI50: 0.4 µM
CCRF-CEM [4]
  GI50: 0.02 µM

## O=C(O)c1cc(NCc2cc(O)ccc2O)ccc1O [LAVENDUSTIN C]
HaCaT
  IC50: > 100 µM
